Screening data: PubChem, Broad Institute
FGF22 binding: binders of recombinant human FGF22 by thermal shift | activity (Tm shift, normalised), % at 9.99 µM | SYPRO orange fluorescence; percent of sucrose octasulfate shift, DMSO zero | AID 651658 | Q9HCT0 | hit rate 1.5% among 340,000;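 active means mean Tm shift, scaled 0 neutral to 100 positive control, at about 1.3% or above, every replicate too, limit read from the data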
Target sequence (Q9HCT0 whole entry, looked up): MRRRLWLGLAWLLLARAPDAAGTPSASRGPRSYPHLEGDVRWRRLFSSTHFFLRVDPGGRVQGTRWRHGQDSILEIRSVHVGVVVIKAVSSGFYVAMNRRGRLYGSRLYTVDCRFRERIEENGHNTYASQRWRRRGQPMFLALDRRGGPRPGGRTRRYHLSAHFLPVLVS
miR122 inh: blocks miR-122 activity in Huh7 sensor cells. Huh7 miR-122 Renilla luciferase sensor, 48 h; neutral wells = 0, positive control = 100. activation (reporter increase), % at 12.5 µM. hit rate 0.3% among 340,000;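 active means mean replicate activation score at least 90 and every replicate individually at or above 90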;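 further: higher luciferase means less miR-122 activity so hits act as miR-122 inhibitors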
E-selectin induc: E-selectin induction on HUVECs; P16581; HUVEC E-selectin immunofluorescence imaging; normalized: neutral wells 0, TNF-alpha wells 100; activation, % at 7.58 µM; hit rate 0.37% among 260,000; AID 686992;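 active means mean E-selectin-positive cell signal at least 10% of the positive control, reached in at least 60% of replicates, without over 20% cell loss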
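System: HUVEC, human umbilical vein endothelial cells; quantity: 3,000 cells/well; buffer or medium: EGM-2 medium, gelatin-coated wells; dosing: single-point compound dose; detection: immunofluorescence imaging; evaluation: % PE-positive cells; benchmarks: TNF-alpha, DMSO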
SIRT5 block: sirtuin-5 (human) deacylase inhibition; inhibition, % at 15 µM; Q9NXA8; Purified SirT5, succinyl-peptide AMC, trypsin-coupled fluorescence; hit rate 1.1% among 330,000; in the data active means inhibition above about 15%
Target sequence (Q9NXA8 whole entry, looked up): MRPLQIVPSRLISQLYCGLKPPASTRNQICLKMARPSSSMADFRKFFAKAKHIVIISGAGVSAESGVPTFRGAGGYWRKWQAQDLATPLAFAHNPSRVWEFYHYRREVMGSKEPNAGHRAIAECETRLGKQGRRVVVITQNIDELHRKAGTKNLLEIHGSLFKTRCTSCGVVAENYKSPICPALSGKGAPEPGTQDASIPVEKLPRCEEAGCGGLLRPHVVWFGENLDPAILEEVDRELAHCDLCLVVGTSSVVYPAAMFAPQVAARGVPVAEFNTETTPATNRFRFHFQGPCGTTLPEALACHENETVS
S100A4 inh HTS: blocks human S100A4 binding to myosin IIA peptide | P26447 | S100A4/TAMRA-MyoIIA peptide fluorescence polarization | inhibition, % at 10.7 µM | hit rate 0.14% among 360,000;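 active means mean inhibition of at least 70% across replicates, with every replicate also reaching that level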
Target sequence (P26447 whole entry, looked up): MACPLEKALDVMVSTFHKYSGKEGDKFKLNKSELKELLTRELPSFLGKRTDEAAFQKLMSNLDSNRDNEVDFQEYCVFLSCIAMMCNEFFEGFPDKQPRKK
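Test system: S100A4 monomer protein. Medium: HEPES buffer with Ca2+, pH 7.2. Reagent: fluorescent myosin IIA peptide, 5 nM. Compound dosing: single-point compound testing. Timing: 5 min between mix addition and reading. Benchmarks: DMSO neutral and TFP positive wells.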
Numbers stand for hits; n = inactive; x = no result given; ! = not confirmed by another sample; [ ] = remark or other dose. Most compounds without a hit are left out; they make up all but 2.5% or so of the library.

SMILES	FGF22 binding	miR122 inh	E-selectin induc	SIRT5 block	S100A4 inh HTS
C[C@@H]1CN([C@H](C)CO)S(=O)(=O)c2ccc(C3=CCCCC3)cc2O[C@H]1CN(C)S(=O)(=O)c1ccc(F)cc1	x	n	n	30	n
COc1ccc(NC(=O)N(C)C[C@H]2Oc3ccc(NC(=O)C4CC4)cc3CC(=O)N([C@H](C)CO)C[C@H]2C)cc1	n	n	n	-5.8	x
COc1ccccc1-c1ccc2c(c1)O[C@@H](CN(C)S(=O)(=O)c1ccc(C)cc1)[C@H](C)CN([C@@H](C)CO)S2(=O)=O	n	n	n	n	n
COc1ccccc1C=NNC(=O)C(=O)NN=Cc1ccccc1OC	43.3	n	n	x	n
C[C@H](CO)N1C[C@H](C)[C@H](CN(C)C(=O)c2ccccc2)OCCCC[C@H](C)Oc2ccc(NS(=O)(=O)c3cccs3)cc2C1=O	n	n	x	n	n
Cc1cccc(NCc2n[nH]c(=S)n2-c2ccccc2)c1	n	x	n	n	n
CC1(Cc2ccc(C(F)(F)F)nc2)C(=O)Nc2cc(-c3ccccc3Cl)ccc21 (centres undefined)	43	n	n	x	n
Nc1cc(S(=O)(=O)O)cc([N+](=O)[O-])c1O	n	x	n	30	n
C[C@H]1CN([C@@H](C)CO)C(=O)c2cccc(NS(C)(=O)=O)c2O[C@@H]1CN(C)Cc1ccc(C(F)(F)F)cc1	n	n	n	n	n
COc1ccc(OC)c(NC(=O)CSc2n[nH]c(-c3cccnc3)n2)c1	n	x	n	16.6	n
CS(=O)(=O)c1ccccc1C(=O)Nc1nc2ccccc2[nH]1	n	n	n	n	n
Cc1cc2ccccc2nc1SCC(=O)NC1CCCC1	43.0	n	x	n	n
CCCCn1c(NC(=O)c2ccc(Br)o2)c(S(=O)(=O)c2ccccc2)c2nc3ccccc3nc21	x	165	x	x	x
CO[C@H]1CN(C)C(=O)c2ccc(NC(=O)Nc3ccc(C(F)(F)F)cc3)cc2OC[C@H](C)NC[C@H]1C	n	n	n	15.2	n
C[C@@H]1CN([C@H](C)CO)C(=O)c2cc(NS(=O)(=O)c3ccc(F)cc3)ccc2O[C@@H](C)CCCCO[C@@H]1CN(C)CC1CCCCC1	n	n	n	19	n
CCN(c1ccccc1)S(=O)(=O)c1nnc(NC(=O)C(C)(C)C)s1	n	n	n	30	n
C[C@@H]1CN([C@@H](C)CO)C(=O)c2cccc(NC(=O)Nc3ccc4c(c3)OCO4)c2O[C@H]1CN(C)S(=O)(=O)c1ccc(F)cc1	n	n	55.4	n	n
O=C1COc2ccc(S(=O)(=O)Nc3ccc(F)cc3)cc2N1	n	112.3	n	n	n
C[C@H]1CN([C@@H](C)CO)S(=O)(=O)c2ccc(C#CCN(C)C)cc2O[C@H]1CN(C)Cc1ccccc1	n	n	n	n	n
CC(C)N1C(=O)CCN(C=O)c2ccccc21	43.1	x	x	n	n
COc1ccc(S(=O)(=O)N2CCCCN3[C@H](CO)[C@H](c4ccc(C#CCC(C)C)cc4)[C@H]3C2)cc1	x	n	n	x	x
CC(C)NC(=O)N(C)C[C@@H]1Oc2c(NC(=O)c3ccc(-c4nccs4)cc3)cccc2C(=O)N([C@@H](C)CO)C[C@H]1C	n	n	52	n	n
Cc1noc(C)c1CSCC(=O)N(C)CC(=O)Nc1ccc(Cl)c(C(F)(F)F)c1	1.9	n	n	n	n
CCN(CC)S(=O)(=O)c1ccc(N2CCOCC2)c(NC(=O)c2ccc(NC(C)=O)cc2)c1	n	x	n	15	n
C[C@H]1CCCCO[C@H](CN(C)Cc2ccc3c(c2)OCO3)[C@@H](C)CN([C@@H](C)CO)C(=O)c2cc(NC(=O)C3CCCCC3)ccc2O1	n	n	n	n	n
SMILES	FGF22 binding	miR122 inh	E-selectin induc	SIRT5 block	S100A4 inh HTS
C[C@@H]1CN([C@@H](C)CO)C(=O)c2cccc(NC(=O)C3CCCCC3)c2O[C@H]1CN(C)Cc1ccccc1	n	n	n	n	n
C[C@H]1CN([C@@H](C)CO)C(=O)c2cc(C#CCN(C)C)cnc2O[C@H]1CN(C)C(=O)Nc1ccccc1F	n	n	n	n	n
Cc1noc(C)c1NC(=O)N(C)C[C@@H]1Oc2c(NC(=O)c3cnccn3)cccc2C(=O)N([C@H](C)CO)C[C@@H]1C	n	n	n	n	n
O=S(=O)(O)c1cccc2c(N=Nc3ccc(O)c4ncccc34)cccc12	x	n	x	34.2	n
C[C@@H]1CN([C@@H](C)CO)C(=O)c2cccc(NC(=O)c3cnccn3)c2O[C@H]1CN(C)Cc1ccc(C(F)(F)F)cc1	n	152.2[16.7 µM]	x	n	n
C[C@@H]1CCCCO[C@@H](CN(C)C(=O)c2ccncc2)[C@H](C)CN([C@@H](C)CO)C(=O)c2cc(NS(C)(=O)=O)ccc2O1	n	n	n	n	n
CCC(=O)N1CC[C@@H]2[C@H](CO)Nc3ccc(C#Cc4ccc(F)cc4)cc3[C@@H]21	n	n	59.5	x	n
Cc1ccc(S(=O)(=O)N2CCC(C(=O)OCC(=O)N(C)Cc3ccccc3)CC2)cc1C	n	x	n	20.4	n
Cn1ccnc1C(OC(=O)c1ccccc1)C(F)(F)F (centres undefined)	n	n	n	15	n
COc1ccc(C=NNc2ccc(S(=O)(=O)Nc3ccccc3C(=O)O)cc2[N+](=O)[O-])c(OC)c1	x	n	x	44.5	n
C/C=C/c1ccc([C@@H]2[C@@H](C#N)N(C(=O)CN3CCOCC3)[C@H]2CO)cc1	n	x	n	n	n
COc1ccc(NC(=O)CN(C)C(=O)C2CC(=O)N(CCc3ccc(OC)c(OC)c3)C2)cc1 (centres undefined)	n	n	n	n	n
COCCN1C(=O)CC(NNC(=O)c2ccc(S(=O)(=O)N3CCCC3)cc2)C1=O (centres undefined)	43.3	n	n	n	n
CCNC(=O)[C@H]1[C@H](CO)[C@H]2Cn3c(ccc(-c4ccccc4F)c3=O)[C@@H]1N2CC1CC1	n	n	n	n	n
Cc1ccc(S(=O)(=O)Nc2ccc3c(c2)CC(=O)N([C@H](C)CO)C[C@H](C)[C@@H](CN(C)CC2CCCCC2)O3)cc1	n	n	n	18.6	n
N#Cc1cccc(-c2ccc([C@H]3[C@@H](CO)N4CCCCN(S(=O)(=O)c5ccccc5)C[C@H]34)cc2)c1	n	n	n	17.9	n
Cc1ccccc1-c1ccc([C@H]2[C@@H](CO)N3CCCCN(C(=O)CN4CCOCC4)C[C@H]23)cc1	n	n	n	n	n
COc1ccc2c3c([nH]c2c1)[C@H](CO)N(C(=O)CC1CC1)CC31CN(Cc2ccncc2)C1	n	x	n	n	n
CC(=O)c1ccc(N2CCN(c3ccnc4cc(Cl)ccc34)CC2)cc1	n	n	40	n	n
CN(C)CC(=O)Nc1ccc2c(c1)[C@H]1C[C@H](CC(=O)NCC3CC3)O[C@H](CO)[C@H]1O2	n	n	n	n	n
Cc1cc([N+](=O)[O-])ccc1N1C(=O)c2ccc(C(=O)Nc3ccccc3C(=O)O)cc2C1=O	1.6	x	x	n	n
C[C@@H]1CN([C@H](C)CO)S(=O)(=O)c2ccc(C#CC3CCCC3)cc2O[C@H]1CN(C)Cc1cncnc1	x	n	n	x	x
Cc1cccc(C(=O)Nc2ccc(O)c3c(=O)cc(-c4ccccc4Cl)oc23)c1	45	x	n	n	n
CCCCC[C@@H](C)N1C[C@H](COCc2ccccc2)Oc2cc(N3CCC[C@@H]3CO)ccc2S1(=O)=O	n	x	n	27	n
COc1ccc(/C=N/NC(=O)c2cccc(NC(C)=O)c2)c(OC)c1	42.9	x	x	n	n
